# In ChEMBL document CHEMBL3612047, “Synthesis, antiproliferative activity and possible mechanism of action of novel 2-acetamidobenzamides bearing the 2-phenoxy functionality” (Bioorg Med Chem, 2015):
# The source made the active and inactive calls. No cut-off for these calls is given here.
# Assays:
# [1] = test system: HL-60(TB); experiment: Growth inhibition of human HL-60(TB) cells by NCI standard protocol based method; type: functional
# Procedure, shortened: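 Tested in the NCI 60-cell-line screen under its standard protocol. A single-dose prescreen was run at 10⁻⁵ M, then a five-dose assay. GI50 is the molar concentration that inhibits net cell growth by 50%.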
# [2] = test system: NCI-H23; experiment: Growth inhibition of human NCI-H23 cells by NCI standard protocol based method; type: functional
# Procedure, shortened: (§1)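 NCI full 60-cell-line panel, 5-dose assay to the NCI standard protocol. GI₅₀ is the molar concentration inhibiting 50% net cell growth. Mean graph midpoint is averaged over all lines; where the effect is not reached, the highest tested concentration is used.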
# [3] = test system: SW-620; experiment: Growth inhibition of human SW620 cells by NCI standard protocol based method; type: functional
# Procedure, shortened: (§2)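 NCI 60-cell-line screen, standard NCI protocol. Single high dose of 10⁻⁵ M first, then a 5-dose assay across the full panel. Reported as GI₅₀, TGI and LC₅₀, the molar concentrations giving 50% net growth inhibition, total growth inhibition and 50% net cell death. Where an effect was not reached, the highest tested concentration was used.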
# [4] = test system: NCI-H322M; experiment: Growth inhibition of human NCI-H322M cells by NCI standard protocol based method; type: functional; procedure, shortened: as §1
# [5] = test system: NCI-H522; experiment: Growth inhibition of human NCI-H522 cells by NCI standard protocol based method; type: functional; procedure, shortened: as §1
# [6] = Growth inhibition of human SF295 cells by NCI standard protocol based method; type: functional; conditions: SF-295; procedure, shortened: as §1
# [7] = test system: SK-MEL-2; experiment: Growth inhibition of human SK-MEL-2 cells by NCI standard protocol based method; type: functional; procedure, shortened: as §1
# [8] = test system: TK-10; experiment: Growth inhibition of human TK10 cells by NCI standard protocol based method; type: functional; procedure, shortened: as §2
# [9] = test system: A498; experiment: Growth inhibition of human A498 cells by NCI standard protocol based method; type: functional; procedure, shortened: as §1
# [10] = Growth inhibition of human HOP92 cells by NCI standard protocol based method; type: functional; conditions: HOP-92; procedure, shortened: as §1
# [11] = test system: SK-MEL-5; experiment: Growth inhibition of human SK-MEL-5 cells by NCI standard protocol based method; type: functional; procedure, shortened: as §1
# [12] = test system: OVCAR-3; experiment: Growth inhibition of human OVCAR3 cells by NCI standard protocol based method; type: functional; procedure, shortened: as §1
# [13] = test system: UACC-62; experiment: Growth inhibition of human UACC62 cells by NCI standard protocol based method; type: functional; procedure, shortened: as §2
# [14] = test system: 786-0; experiment: Growth inhibition of human 786-0 cells by NCI standard protocol based method; type: functional; procedure, shortened: as §1
# [15] = biological target: Tubulin (Homo sapiens) (UniProt P68371+Q9H4B7+P0DPH7+P68366+Q13509+Q71U36+P04350+Q3ZCM7+P07437+P68363+Q9BQE3+Q6PEY2+Q13885+Q9BVA1+Q9BUF5); experiment: Inhibition of tubulin (unknown origin) assembly; type: protein-complex assay
# [16] = test system: CAKI-1; experiment: Growth inhibition of human CAKI-1 cells by NCI standard protocol based method; type: functional; procedure, shortened: as §1
# [17] = test system: K562; experiment: Growth inhibition of human K562 cells incubated for 24 hrs by trypan blue dye exclusion assay; type: functional, cell-based; conditions: K562, 24 h
# Procedure, shortened: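 K562 cells, about 2 × 10⁵ cells/mL, precultured 24 h, then exposed 24 h to a range of compound concentrations. Viable cells counted by hemocytometer with trypan blue exclusion to derive IC₅₀.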
# [18] = test system: A549; experiment: Growth inhibition of human A549/ATCC cells by NCI standard protocol based method; type: functional; procedure, shortened: as §1
# [19] = test system: HCT-116; experiment: Growth inhibition of human HCT116 cells by NCI standard protocol based method; type: functional; procedure, shortened: as §1
# [20] = test system: K562; experiment: Induction of mitotic arrest in human K562 cells; type: functional, cell-based
# [21] = test system: K562; experiment: Growth inhibition of human K562 cells at 10 uM incubated for 24 hrs by trypan blue dye exclusion assay; type: functional; conditions: K562, 24 h, read-out: GI
# Procedure, shortened: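 K562 cells in medium with 5% FBS at 37 °C, 5% CO₂. About 2 × 10⁵ cells/mL cultured 24 h, then compound added at 10 μM. After 24 h exposure, cells counted by hemocytometer and viability scored by trypan blue exclusion, reported as percent growth inhibition.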
# [22] = test system: SNB-19; experiment: Growth inhibition of human SNB19 cells by NCI standard protocol based method; type: functional; procedure, shortened: as §2
# [23] = Growth inhibition of human MOLT4 cells by NCI standard protocol based method; type: functional; conditions: MOLT-4; procedure, shortened: as §1
# [24] = test system: PC-3; experiment: Growth inhibition of human PC3 cells by NCI standard protocol based method; type: functional; procedure, shortened: as §1
# [25] = test system: MDA-MB-231; experiment: Growth inhibition of human MDA-MB-231 cells by NCI standard protocol based method; type: functional; procedure, shortened: as §1
# [26] = test system: SN12C; experiment: Growth inhibition of human SN12C cells by NCI standard protocol based method; type: functional; procedure, shortened: as §2
# [27] = Growth inhibition of human RXF393 cells by NCI standard protocol based method; type: functional; conditions: RXF 393; procedure, shortened: as §1
# [28] = test system: MDA-MB-468; experiment: Growth inhibition of human MDA-MB-468 cells by NCI standard protocol based method; type: functional; procedure, shortened: as §1
# [29] = Growth inhibition of human NCI60 cells assessed as cell growth level at 10 uM by NCI standard protocol based method; type: functional; set-up: scale not given: the % may be the effect or the level left
# Procedure, shortened: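 NCI 60-cell-line screen (leukemia, lung, colon, melanoma, renal, ovarian, brain, breast, prostate) run to the NCI standard protocol. Single high dose of 10⁻⁵ M, read as growth percent. Mean graph midpoint is the arithmetic mean over all lines tested.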
# [30] = test system: SK-MEL-28; experiment: Growth inhibition of human SK-MEL-28 cells by NCI standard protocol based method; type: functional; procedure, shortened: as §1
# [31] = test system: KM12; experiment: Growth inhibition of human KM12 cells by NCI standard protocol based method; type: functional; procedure, shortened: as §1
# [32] = test system: OVCAR-5; experiment: Growth inhibition of human OVCAR5 cells by NCI standard protocol based method; type: functional; procedure, shortened: as §1
# [33] = test system: OVCAR-8; experiment: Growth inhibition of human OVCAR8 cells by NCI standard protocol based method; type: functional; procedure, shortened: as §1
# [34] = test system: MDA-MB-435; experiment: Growth inhibition of human MDA-MB-435 cells by NCI standard protocol based method; type: functional; procedure, shortened: as §1
# [35] = test system: NCI-H226; experiment: Growth inhibition of human NCI-H226 cells by NCI standard protocol based method; type: functional; procedure, shortened: as §1
# [36] = test system: HOP-62; experiment: Growth inhibition of human HOP62 cells by NCI standard protocol based method; type: functional; procedure, shortened: as §1
# [37] = test system: MCF7; experiment: Growth inhibition of human MCF7 cells by NCI standard protocol based method; type: functional; procedure, shortened: as §1
# [38] = test system: SNB-75; experiment: Growth inhibition of human SNB75 cells by NCI standard protocol based method; type: functional; procedure, shortened: as §2
# [39] = test system: SF-268; experiment: Growth inhibition of human SF268 cells by NCI standard protocol based method; type: functional; procedure, shortened: as §1
# [40] = Growth inhibition of human SF539 cells by NCI standard protocol based method; type: functional; conditions: SF-539; procedure, shortened: as §1
# [41] = Growth inhibition of human NCI60 cells by NCI standard protocol based method; type: functional; conditions: for TGI: read-out: pTGI (converted); procedure, shortened: as §1
# [42] = test system: NCI-H460; experiment: Growth inhibition of human NCI-H460 cells by NCI standard protocol based method; type: functional; procedure, shortened: as §1
# [43] = test system: M14; experiment: Growth inhibition of human M14 cells by NCI standard protocol based method; type: functional; procedure, shortened: as §1
# [44] = test system: K562; experiment: Growth inhibition of human K562 cells by NCI standard protocol based method; type: functional; procedure, shortened: as §1
# [45] = test system: HT-29; experiment: Growth inhibition of human HT-29 cells by NCI standard protocol based method; type: functional; procedure, shortened: as §1
# [46] = test system: IGROV-1; experiment: Growth inhibition of human IGROV1 cells by NCI standard protocol based method; type: functional; procedure, shortened: as §1
smiles,measurement,setting,value
COc1cc(NC(=O)COc2ccccc2)c(C(N)=O)cc1OC,GI50,[1],0.293 µM
same,GI50,[2],1.32 µM
same,GI50,[3],0.646 µM
same,GI50,[4],5.77 µM
same,GI50,[5],0.41 µM
same,GI50,[6],0.93 µM
same,GI50,[7],0.203 µM
same,GI50,[8],14.4 µM
same,GI50,[9],2.77 µM
same,GI50,[10],17.7 µM
same,GI50,[11],0.766 µM
same,GI50,[12],0.472 µM
same,GI50,[13],2.52 µM
same,GI50,[14],7.32 µM
same,inhibition,[15],inactive
same,GI50,[16],3.8 µM
same,IC50,[17],0.58 µM
same,GI50,[18],0.917 µM
same,GI50,[19],0.62 µM
same,Activity,[20],Active
same,inhibition of growth at 10 µM,[21],72.8%
same,GI50,[22],3.31 µM
same,GI50,[23],2.91 µM
same,GI50,[24],2.23 µM
same,GI50,[25],2.39 µM
same,GI50,[26],3.12 µM
same,GI50,[27],1.69 µM
same,GI50,[28],0.848 µM
same,Activity,[29],27.38%
same,GI50,[30],24.2 µM
same,GI50,[31],0.443 µM
same,GI50,[32],15 µM
same,GI50,[33],3.01 µM
same,GI50,[34],0.614 µM
same,GI50,[35],42.8 µM
same,GI50,[36],1.75 µM
same,GI50,[37],0.661 µM
same,GI50,[38],0.547 µM
same,GI50,[39],6.77 µM
same,GI50,[40],0.563 µM
same,GI50,[41],1.95 µM
same,LC50,[41],93.3 µM
same,TGI,[41],49 µM
same,GI50,[42],0.529 µM
same,GI50,[43],4 µM
same,GI50,[44],0.31 µM
same,GI50,[45],0.437 µM
same,GI50,[46],4.07 µM
NC(=O)c1cc(Cl)ccc1NC(=O)COc1ccccc1,GI50,[1],3.29 µM
same,GI50,[2],5.9 µM
same,GI50,[3],2.58 µM
same,GI50,[4],7.09 µM
same,GI50,[5],3.78 µM
same,GI50,[6],1.96 µM
same,GI50,[7],5.08 µM
same,GI50,[8],63.8 µM
same,GI50,[9],1.41 µM
same,GI50,[10],5.7 µM
same,GI50,[11],7.45 µM
same,GI50,[12],2.3 µM
same,GI50,[13],5.42 µM
same,GI50,[14],9.54 µM
same,inhibition,[15],inactive
same,GI50,[16],4.18 µM
same,IC50,[17],1.3 µM
same,GI50,[18],7.06 µM
same,GI50,[19],2.72 µM
same,Activity,[20],Active
same,inhibition of growth at 10 µM,[21],87%
same,GI50,[22],11.7 µM
same,GI50,[23],8.14 µM
same,GI50,[24],3.22 µM
same,GI50,[25],9.01 µM
same,GI50,[26],17 µM
same,GI50,[27],3.93 µM
same,GI50,[28],1.74 µM
same,Activity,[29],46.4%
same,GI50,[30],6.25 µM
same,GI50,[31],2.13 µM
same,GI50,[32],3.86 µM
same,GI50,[33],7.06 µM
same,GI50,[34],0.356 µM
same,GI50,[36],5.88 µM
same,GI50,[37],1.81 µM
same,GI50,[38],1.81 µM
same,GI50,[39],9.89 µM
same,GI50,[40],1.8 µM
same,GI50,[41],4.9 µM
same,LC50,[41],100 µM
same,TGI,[41],72.4 µM
same,GI50,[42],3 µM
same,GI50,[43],2.21 µM
same,GI50,[44],0.854 µM
same,GI50,[45],1.74 µM
same,GI50,[46],5.6 µM
